Measurements published in ChEMBL document CHEMBL3621107, “Ring fusion strategy for synthesis and lead optimization of sulfur-substituted anthra[1,2-c][1,2,5]thiadiazole-6,11-dione derivatives as promising scaffold of antitumor agents” (Eur J Med Chem, 2015).

How the values were obtained:
OVCAR-5 = assay: Cytotoxicity against human OVCAR5 cells assessed as cell growth at 10 uM after 48 hrs by SRB assay relative to control; type: functional; conditions: OVCAR-5, 48 h, read-out: Activity
In short: (§1)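 First-stage NCI DTP one-dose screen against the 60 human tumour cell line panel. Compounds were tested at a single 10 μM level, and results are given as growth percentage.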

U-251 = assay: Cytotoxicity against human U251 cells assessed as cell growth at 10 uM after 48 hrs by SRB assay relative to control; type: functional; conditions: U-251, 48 h, read-out: Activity
In short: (§2)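 NCI-60 one-dose screen run by NCI DTP: each cell line exposed to a single 10 µM dose, and percentage growth recorded against untreated growth.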

Malme-3M = assay: Cytotoxicity against human MALME-3M cells assessed as cell growth at 10 uM after 48 hrs by SRB assay relative to control; type: functional; conditions: read-out: Activity
In short: (§3)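 First-stage NCI-60 screen by the NCI Developmental Therapeutics Program. Each compound was tested once at a single concentration of 10 μM against the 60-cell-line panel. Growth percentage was reported for each cell line.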

BT-549 = assay: Cytotoxicity against human BT549 cells assessed as cell growth at 10 uM after 48 hrs by SRB assay relative to control; type: functional; conditions: BT-549, 48 h, read-out: Activity; in short: as §3
RXF 393 = assay: Cytotoxicity against human RXF393 cells assessed as cell growth at 10 uM after 48 hrs by SRB assay relative to control; type: functional; conditions: RXF 393, 48 h, read-out: Activity; in short: as §1
SK-MEL-2 = assay: Cytotoxicity against human SK-MEL-2 cells assessed as cell growth at 10 uM after 48 hrs by SRB assay relative to control; type: functional; conditions: SK-MEL-2, 48 h, read-out: Activity; in short: as §1
TK-10 = assay: Cytotoxicity against human TK10 cells assessed as cell growth at 10 uM after 48 hrs by SRB assay relative to control; type: functional; conditions: TK-10, 48 h, read-out: Activity; in short: as §2
IGROV-1 = assay: Cytotoxicity against human IGROV1 cells assessed as cell growth at 10 uM after 48 hrs by SRB assay relative to control; type: functional; conditions: IGROV-1, 48 h, read-out: Activity; in short: as §3
LOX IMVI = assay: Cytotoxicity against human LOXIMVI cells assessed as cell growth at 10 uM after 48 hrs by SRB assay relative to control; type: functional; conditions: read-out: Activity; in short: as §3
DU-145 [1] = assay: Cytotoxicity against human DU145 cells after 72 hrs by MTT assay; type: functional, cell-based; conditions: DU-145, 72 h
In short: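 DU-145 cells grown in RPMI-1640 with 5% heat-inactivated fetal calf serum at 37 °C, 5% CO2. About 2×10^3 cells per well were seeded and incubated for 24 h. Compounds were dissolved in DMSO freshly and diluted into medium (vehicle 0.1% DMSO), then cells were exposed for 72 h. MTT was added for 3 h at 37 °C and absorbance read at 570 nm.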

[2] = Cytotoxicity against human Hs578T cells assessed as cell growth at 10 uM after 48 hrs by SRB assay relative to control; type: functional; conditions: Hs-578T, read-out: Activity; in short: as §3
KM12 = assay: Cytotoxicity against human KM12 cells assessed as cell growth at 10 uM after 48 hrs by SRB assay relative to control; type: functional; conditions: KM12, 48 h, read-out: Activity; in short: as §3
SK-OV-3 = assay: Cytotoxicity against human SKOV3 cells assessed as cell growth at 10 uM after 48 hrs by SRB assay relative to control; type: functional; conditions: SK-OV-3, 48 h, read-out: Activity; in short: as §1
HCC 2998 = assay: Cytotoxicity against human HCC2998 cells assessed as cell growth at 10 uM after 48 hrs by SRB assay relative to control; type: functional; conditions: HCC 2998, 48 h, read-out: Activity; in short: as §3
M14 = assay: Cytotoxicity against human M14 cells assessed as cell growth at 10 uM after 48 hrs by SRB assay relative to control; type: functional; conditions: M14, 48 h, read-out: Activity; in short: as §3
NCI-H226 = assay: Cytotoxicity against human NCI-H226 cells assessed as cell growth at 10 uM after 48 hrs by SRB assay relative to control; type: functional; conditions: NCI-H226, 48 h, read-out: Activity; in short: as §1
A498 = assay: Cytotoxicity against human A498 cells assessed as cell growth at 10 uM after 48 hrs by SRB assay relative to control; type: functional; conditions: A498, 48 h, read-out: Activity; in short: as §3
UACC-62 = assay: Cytotoxicity against human UACC62 cells assessed as cell growth at 10 uM after 48 hrs by SRB assay relative to control; type: functional; conditions: UACC-62, 48 h, read-out: Activity; in short: as §2
[3] = Cytotoxicity against human EKVX cells assessed as cell growth at 10 uM after 48 hrs by SRB assay relative to control; type: functional; conditions: read-out: Activity; in short: as §3
T47D = assay: Cytotoxicity against human T47D cells assessed as cell growth at 10 uM after 48 hrs by SRB assay relative to control; type: functional; conditions: read-out: Activity; in short: as §2
SK-MEL-28 = assay: Cytotoxicity against human SK-MEL-28 cells assessed as cell growth at 10 uM after 48 hrs by SRB assay relative to control; type: functional; conditions: SK-MEL-28, 48 h, read-out: Activity; in short: as §1
HOP-92 = assay: Cytotoxicity against human HOP92 cells assessed as cell growth at 10 uM after 48 hrs by SRB assay relative to control; type: functional; conditions: HOP-92, 48 h, read-out: Activity; in short: as §3
MDA-MB-231 = assay: Cytotoxicity against human MDA-MB-231 cells assessed as cell growth at 10 uM after 48 hrs by SRB assay relative to control; type: functional; conditions: MDA-MB-231, 48 h, read-out: Activity; in short: as §1
NCI-H460 = assay: Cytotoxicity against human NCI-H460 cells assessed as cell growth at 10 uM after 48 hrs by SRB assay relative to control; type: functional; conditions: NCI-H460, 48 h, read-out: Activity; in short: as §1
786-0 = assay: Cytotoxicity against human 786-0 cells assessed as cell growth at 10 uM after 48 hrs by SRB assay relative to control; type: functional; conditions: 786-0, 48 h, read-out: Activity; in short: as §3
ACHN = assay: Cytotoxicity against human ACHN cells assessed as cell growth at 10 uM after 48 hrs by SRB assay relative to control; type: functional; conditions: read-out: Activity; in short: as §3
HT-29 = assay: Cytotoxicity against human HT-29 cells assessed as cell growth at 10 uM after 48 hrs by SRB assay relative to control; type: functional; conditions: HT-29, 48 h, read-out: Activity; in short: as §3
DU-145 [4] = assay: Cytotoxicity against human DU145 cells assessed as cell growth at 10 uM after 48 hrs by SRB assay relative to control; type: functional; conditions: DU-145, 48 h, read-out: Activity; in short: as §3
NCI-H23 = assay: Cytotoxicity against human NCI-H23 cells assessed as cell growth at 10 uM after 48 hrs by SRB assay relative to control; type: functional; conditions: NCI-H23, 48 h, read-out: Activity; in short: as §1
SK-MEL-5 = assay: Cytotoxicity against human SK-MEL-5 cells assessed as cell growth at 10 uM after 48 hrs by SRB assay relative to control; type: functional; conditions: SK-MEL-5, 48 h, read-out: Activity; in short: as §1
PC-3 = assay: Cytotoxicity against human PC3 cells assessed as cell growth at 10 uM after 48 hrs by SRB assay relative to control; type: functional; conditions: PC-3, 48 h, read-out: Activity; in short: as §1
HCT-15 = assay: Cytotoxicity against human HCT15 cells assessed as cell growth at 10 uM after 48 hrs by SRB assay relative to control; type: functional; conditions: HCT-15, 48 h, read-out: Activity; in short: as §3

Work on `COc1ccc(Sc2cc3c(c4nsnc24)C(=O)c2ccccc2C3=O)cc1` yielded a growth at 10 µM (OVCAR-5) of 103%, a growth at 10 µM (U-251) of 103% and a growth at 10 µM (Malme-3M) of 89.5%. The growth at 10 µM (BT-549) was 92.9%, the growth at 10 µM (RXF 393) was 109% and the growth at 10 µM (SK-MEL-2) was 99.2%. The growth at 10 µM (TK-10) was 136%, the growth at 10 µM (IGROV-1) was 103% and the growth at 10 µM (LOX IMVI) was 90.2%. It also gave an IC50 (DU-145 [1]) of 8.26 µM, a growth at 10 µM [2] of 96.7% and a growth at 10 µM (KM12) of 101%. It also gave a growth at 10 µM (SK-OV-3) of 106%, a growth at 10 µM (HCC 2998) of 107% and a growth at 10 µM (M14) of 92.9%. The growth at 10 µM (NCI-H226) was 79.5%, the growth at 10 µM (A498) was 84.8% and the growth at 10 µM (UACC-62) was 109%. For the same compound, the growth at 10 µM [3] was 149%, the growth at 10 µM (T47D) was 89.7% and the growth at 10 µM (SK-MEL-28) was 116%. The growth at 10 µM (HOP-92) was 91.4%, the growth at 10 µM (MDA-MB-231) was 87.6% and the growth at 10 µM (NCI-H460) was 107%. It also gave a growth at 10 µM (786-0) of 94.9%, a growth at 10 µM (ACHN) of 102% and a growth at 10 µM (HT-29) of 101%. It also gave a growth at 10 µM (DU-145 [4]) of 112%, a growth at 10 µM (NCI-H23) of 89.1% and a growth at 10 µM (SK-MEL-5) of 106%. The growth at 10 µM (PC-3) was 82.8% and the growth at 10 µM (HCT-15) was 109%.
Compound `CSc1ccc(Sc2cc3c(c4nsnc24)C(=O)c2ccccc2C3=O)cc1` has a growth at 10 µM (OVCAR-5) of 108%, a growth at 10 µM (U-251) of 104% and a growth at 10 µM (Malme-3M) of 105%. It also gave a growth at 10 µM (BT-549) of 108%, a growth at 10 µM (RXF 393) of 107% and a growth at 10 µM (SK-MEL-2) of 89.3%. The growth at 10 µM (TK-10) was 128%, the growth at 10 µM (IGROV-1) was 95.7% and the growth at 10 µM (LOX IMVI) was 69%. It also gave an IC50 (DU-145 [1]) of over 15 µM, a growth at 10 µM [2] of 96.5% and a growth at 10 µM (KM12) of 100%. It also gave a growth at 10 µM (SK-OV-3) of 102%, a growth at 10 µM (HCC 2998) of 111% and a growth at 10 µM (M14) of 108%. It also gave a growth at 10 µM (NCI-H226) of 79.7%, a growth at 10 µM (A498) of 56% and a growth at 10 µM (UACC-62) of 111%. The growth at 10 µM [3] was 114%, the growth at 10 µM (T47D) was 86.6% and the growth at 10 µM (SK-MEL-28) was 120%. The growth at 10 µM (HOP-92) was 4.31%, the growth at 10 µM (MDA-MB-231) was 78.8% and the growth at 10 µM (NCI-H460) was 106%. It also gave a growth at 10 µM (786-0) of 110%, a growth at 10 µM (ACHN) of 104% and a growth at 10 µM (HT-29) of 102%. For the same compound, the growth at 10 µM (DU-145 [4]) was 101%, the growth at 10 µM (NCI-H23) was 81.5% and the growth at 10 µM (SK-MEL-5) was 101%. It also gave a growth at 10 µM (PC-3) of 78.4% and a growth at 10 µM (HCT-15) of 112%.
`COc1cccc(Sc2cc3c(c4nsnc24)C(=O)c2ccccc2C3=O)c1` showed a growth at 10 µM (OVCAR-5) of 123%, a growth at 10 µM (U-251) of 101% and a growth at 10 µM (Malme-3M) of 113%. The growth at 10 µM (BT-549) was 94.9%, the growth at 10 µM (RXF 393) was 124% and the growth at 10 µM (SK-MEL-2) was 82.6%. For the same compound, the growth at 10 µM (TK-10) was 131%, the growth at 10 µM (IGROV-1) was 99.9% and the growth at 10 µM (LOX IMVI) was 71%. The IC50 (DU-145 [1]) was over 15 µM, the growth at 10 µM [2] was 93.8% and the growth at 10 µM (KM12) was 97.1%. The growth at 10 µM (SK-OV-3) was 110%, the growth at 10 µM (HCC 2998) was 105% and the growth at 10 µM (M14) was 94.2%. The growth at 10 µM (NCI-H226) was 95.3%, the growth at 10 µM (A498) was 83.7% and the growth at 10 µM (UACC-62) was 87.7%. It also gave a growth at 10 µM [3] of 105%, a growth at 10 µM (T47D) of 69.1% and a growth at 10 µM (SK-MEL-28) of 102%. For the same compound, the growth at 10 µM (HOP-92) was 101%, the growth at 10 µM (MDA-MB-231) was 87.1% and the growth at 10 µM (NCI-H460) was 100%. It also gave a growth at 10 µM (786-0) of 103%, a growth at 10 µM (ACHN) of 98.7% and a growth at 10 µM (HT-29) of 105%. For the same compound, the growth at 10 µM (DU-145 [4]) was 98.9%, the growth at 10 µM (NCI-H23) was 76.4% and the growth at 10 µM (SK-MEL-5) was 100%. The growth at 10 µM (PC-3) was 76% and the growth at 10 µM (HCT-15) was 71.9%.
